# In ChEMBL document CHEMBL3758106, “Antitumor Activity of Americanin A Isolated from the Seeds of Phytolacca americana by Regulating the ATM/ATR Signaling Pathway and the Skp2-p27 Axis in Human Colon Cancer Cells” (J Nat Prod, 2015):
# Tests used:
# [1] = Antiproliferative activity against human HCT116 cells after 24 to 72 hrs by SRB assay; assay type: functional, cell-based; conditions: HCT-116
# Procedure, shortened: (§1)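 Cells grown in 96-well plates (RPMI 1640; MRC-5 in MEM, 10% FBS, antibiotics) with compound […]; fixed in 10% TCA 30 min at 4 °C, stained 0.4% SRB in 1% acetic acid 1 h, dye dissolved in 10 mM Tris pH 10.0, A515 read; viability as % of solvent control, IC50 by nonlinear regression; mean of three independent experiments.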
# HCT-116 [2] = assay: Induction of apoptosis in human HCT116 cells assessed as dead cells at 1 mM after 48 hrs by annexin V-FITC/propidium iodide staining-based flow cytometric analysis (reference value: 4.2%); assay type: functional
# HCT-116 [3] = assay: Induction of apoptosis in human HCT116 cells assessed as viable cells at 1 mM after 48 hrs by annexin V-FITC/propidium iodide staining-based flow cytometric analysis (reference value: 87.4%); assay type: functional; conditions: HCT-116, 48 h, read-out: Activity
# HCT-116 [4] = assay: Induction of reactive oxygen species in human HCT116 cells at 1 mM after 48 hrs by DCFH-DA staining-based flow cytometric analysis (reference value: 5.1%); assay type: functional
# Procedure, shortened: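 HCT116 cells seeded overnight, then exposed to test compounds, alone or with NAC, for 48 h in complete medium. Loaded with 20 μM DCFH-DA for 30 min; intracellular ROS in 20 000 cells per group read by flow cytometry as histograms.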
# HCT-116 [5] = assay: Induction of apoptosis in human HCT116 cells assessed as late apoptotic cells at 1 mM after 48 hrs by annexin V-FITC/propidium iodide staining-based flow cytometric analysis (reference value: 7.2%); assay type: functional
# HCT-116 [6] = assay: Induction of apoptosis in human HCT116 cells assessed as early apoptotic cells at 1 mM after 48 hrs by annexin V-FITC/propidium iodide staining-based flow cytometric analysis (reference value: 1.1%); assay type: functional
# A549 = assay: Antiproliferative activity against human A549 cells after 24 to 72 hrs by SRB assay; assay type: functional, cell-based; procedure, shortened: as §1
# CAKI-1 = assay: Antiproliferative activity against human CAKI-1 cells after 24 to 72 hrs by SRB assay; assay type: functional, cell-based; procedure, shortened: as §1
# [7] = Antiproliferative activity against human HCT116 cells assessed as cell viability after 48 hrs by SRB assay; assay type: functional, cell-based; conditions: HCT-116, 48 h
# Procedure, shortened: (§2)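 HCT116 cells in 96-well plates exposed 24, 48 or 72 h; TCA fixation, 0.4% SRB staining, dye solubilised in 10 mM Tris pH 10.0, absorbance at 515 nm; viability relative to solvent-treated control.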
# [8] = Antiproliferative activity against human HCT116 cells assessed as cell viability after 24 hrs by SRB assay; assay type: functional, cell-based; conditions: HCT-116, 24 h; procedure, shortened: as §2
# [9] = Antiproliferative activity against human HCT116 cells assessed as cell viability after 72 hrs by SRB assay; assay type: functional, cell-based; conditions: HCT-116, 72 h; procedure, shortened: as §2
# MRC5 = assay: Cytotoxicity against human MRC5 cells after 24 to 72 hrs by SRB assay; assay type: cell-based; procedure, shortened: as §1
# K562 = assay: Antiproliferative activity against human K562 cells after 24 to 72 hrs by SRB assay; assay type: functional, cell-based; procedure, shortened: as §1
# [10] = Antiproliferative activity against p53-null human HCT116 cells assessed as cell viability after 72 hrs by SRB assay; assay type: functional, cell-based; conditions: HCT-116, 72 h
# Procedure, shortened: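 p53 wild-type and p53-null HCT116 cells in 96-well plates treated 72 h; SRB assay (TCA fix, SRB stain, Tris pH 10.0 solubilisation, A515); viability vs solvent control, IC50 by nonlinear regression.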
# [11] = Antiproliferative activity against human HCT15 cells after 24 to 72 hrs by SRB assay; assay type: functional, cell-based; conditions: HCT-15; procedure, shortened: as §1
# [12] = Antitumor activity against human HCT116 cells xenografted in nude mouse assessed as tumor growth inhibition at 10 mg/kg, ip administered once per week measured on day 41; assay type: functional; conditions: HCT-116, ip, 984 h, read-out: TGI
# Procedure, shortened: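 Nude mice given 2 × 10^6 HCT116 cells subcutaneously in flank; at ~120 mm3 randomised, six per group; ip dosing in 200 μL, test agent 5 or 10 mg/kg three times weekly, irinotecan 10 mg/kg once weekly; tumour volume measured twice weekly to day 41; body weight tracked for toxicity.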
# SW480 = assay: Antiproliferative activity against human SW480 cells after 24 to 72 hrs by SRB assay; assay type: functional, cell-based; procedure, shortened: as §1
# RKO = assay: Antiproliferative activity against human RKO cells after 24 to 72 hrs by SRB assay; assay type: functional, cell-based; procedure, shortened: as §1
structure (smiles),measurement,setting,value
CC(=O)/C=C/C=C/c1ccc2c(c1)O[C@@H](CO)[C@H](c1ccc(O)c(O)c1)O2,IC50,[1],> 100 µM
O=C/C=C/c1ccc2c(c1)O[C@@H](CO)[C@H](c1ccc3c(c1)O[C@@H](CO)[C@H](c1ccc(O)c(O)c1)O3)O2,IC50,[1],10.9 µM
COc1ccc([C@@H]2Oc3ccc(C=O)cc3O[C@H]2CO)cc1OC,IC50,[1],> 100 µM
COc1ccc([C@@H]2Oc3ccc(/C=C/C=O)cc3O[C@H]2COC(C)=O)cc1OC,IC50,[1],5.6 µM
O=C/C=C/c1ccc2c(c1)[C@@H](CO)[C@H](c1ccc(O)c(O)c1)O2,IC50,[1],10.4 µM
COc1ccc([C@@H]2Oc3ccc(/C=C/C=O)cc3O[C@H]2CO)cc1OC,IC50,[1],4 µM
CC(=O)N[C@@H](CS)C(=O)O [ACETYLCYSTEINE],Activity,HCT-116 [2],4.9%
same,viability at 1000 µM,HCT-116 [3],85.6%
same,Activity,HCT-116 [4],6%
same,Activity,HCT-116 [5],8.5%
same,Activity,HCT-116 [6],1.1%
COc1cc([C@@H]2c3cc4c(cc3[C@@H](O[C@@H]3O[C@@H]5CO[C@@H](C)O[C@H]5[C@H](O)[C@H]3O)[C@H]3COC(=O)[C@H]23)OCO4)cc(OC)c1O [ETOPOSIDE],IC50,A549,0.8 µM
same,IC50,CAKI-1,1.1 µM
same,IC50,[1],3.3 µM
same,IC50,[7],2.3 µM
same,IC50,[8],> 20 µM
same,IC50,[9],0.3 µM
same,IC50,MRC5,> 20 µM
same,IC50,K562,6.7 µM
same,IC50,[10],3.1 µM
CCc1c2c(nc3ccc(OC(=O)N4CCC(N5CCCCC5)CC4)cc13)-c1cc3c(c(=O)n1C2)COC(=O)[C@]3(O)CC [IRINOTECAN],IC50,[1],2 µM
same,IC50,[11],8.5 µM
same,inhibition in vivo at 10 mg/kg,[12],68.6%
same,IC50,SW480,12.3 µM
same,IC50,RKO,6.2 µM
